The source of these data is ChEMBL document CHEMBL1121923, “N2- and C-7 substituted actinomycin D analogues: synthesis, DNA-binding affinity, and biochemical and biological properties. Structure-activity relationship” (J Med Chem, 1981).

The species entered for this series is Bos taurus. In words: Thermal denaturation (deltaTm) of compound against calf thymus DNA was measured. Format: ADME. To be noted: cattle, in vitro. The gist of the method:
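Calf thymus DNA (MW 100 000–500 000) in 0.01 M phosphate, 5 × 10^-3 M EDTA, pH 7.0; drug 7 × 10^-4 M, DNA nucleotide 7 × 10^-3 M; 259 nm absorbance read at 0.25–1.0 °C steps; Tm taken at 50% hyperchromicity; ΔTm = complex Tm minus DNA Tm.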
With `Cc1c2oc3c(C)c(OCc4ccc([N+](=O)[O-])cc4)cc(C(=O)N[C@@H]4C(=O)N[C@H](C(C)C)C(=O)N5CCC[C@H]5C(=O)N(C)CC(=O)N(C)[C@@H](C(C)C)C(=O)O[C@@H]4C)c3nc-2c(C(=O)N[C@@H]2C(=O)N[C@H](C(C)C)C(=O)N3CCC[C@H]3C(=O)N(C)CC(=O)N(C)[C@@H](C(C)C)C(=O)O[C@@H]2C)c(N)c1=O`, the “Delta Tm” value was 0. For the compound `CCCCCCCCC/N=c1/cc(C(=O)N[C@@H]2C(=O)N[C@H](C(C)C)C(=O)N3CCC[C@H]3C(=O)N(C)CC(=O)N(C)[C@@H](C(C)C)C(=O)O[C@@H]2C)c2nc3c(C(=O)N[C@@H]4C(=O)N[C@H](C(C)C)C(=O)N5CCC[C@H]5C(=O)N(C)CC(=O)N(C)[C@@H](C(C)C)C(=O)O[C@@H]4C)c(N)c(O)c(C)c3oc-2c1C`, the “Delta Tm” value is 1.1. Under `Cc1c2oc3c(C)ccc(C(=O)N[C@@H]4C(=O)N[C@H](C(C)C)C(=O)N5CCC[C@H]5C(=O)N(C)CC(=O)N(C)[C@@H](C(C)C)C(=O)O[C@@H]4C)c3nc-2c(C(=O)N[C@@H]2C(=O)N[C@H](C(C)C)C(=O)N3CCC[C@H]3C(=O)N(C)CC(=O)N(C)[C@@H](C(C)C)C(=O)O[C@@H]2C)c(NCCCCCN)c1=O` stands 1.1; under `Cc1c2oc3c(C)ccc(C(=O)N[C@@H]4C(=O)N[C@H](C(C)C)C(=O)N5CCC[C@H]5C(=O)N(C)CC(=O)N(C)[C@@H](C(C)C)C(=O)O[C@@H]4C)c3nc-2c(C(=O)N[C@@H]2C(=O)N[C@H](C(C)C)C(=O)N3CCC[C@H]3C(=O)N(C)CC(=O)N(C)[C@@H](C(C)C)C(=O)O[C@@H]2C)c(NCCCCCCCCN)c1=O`, 0.3. Take `Cc1c2oc3c(C)ccc(C(=O)N[C@@H]4C(=O)N[C@H](C(C)C)C(=O)N5CCC[C@H]5C(=O)N(C)CC(=O)N(C)[C@@H](C(C)C)C(=O)O[C@@H]4C)c3nc-2c(C(=O)N[C@@H]2C(=O)N[C@H](C(C)C)C(=O)N3CCC[C@H]3C(=O)N(C)CC(=O)N(C)[C@@H](C(C)C)C(=O)O[C@@H]2C)c(NCCCCN)c1=O`: the “Delta Tm” value came out at 1.8. The same measure for `Cc1c2oc3c(C)c(O)c(N)c(C(=O)N[C@@H]4C(=O)N[C@H](C(C)C)C(=O)N5CCC[C@H]5C(=O)N(C)CC(=O)N(C)[C@@H](C(C)C)C(=O)O[C@@H]4C)c3nc-2c(C(=O)N[C@@H]2C(=O)N[C@H](C(C)C)C(=O)N3CCC[C@H]3C(=O)N(C)CC(=O)N(C)[C@@H](C(C)C)C(=O)O[C@@H]2C)c/c1=N/Cc1ccccc1`: 6.6. The same measure for `CCCCCCOc1cc(C(=O)N[C@@H]2C(=O)N[C@H](C(C)C)C(=O)N3CCC[C@H]3C(=O)N(C)CC(=O)N(C)[C@@H](C(C)C)C(=O)O[C@@H]2C)c2nc3c(C(=O)N[C@@H]4C(=O)N[C@H](C(C)C)C(=O)N5CCC[C@H]5C(=O)N(C)CC(=O)N(C)[C@@H](C(C)C)C(=O)O[C@@H]4C)c(N)c(=O)c(C)c-3oc2c1C`: 1. Consider `Cc1c2oc3c(C)c(O)c(N)c(C(=O)N[C@@H]4C(=O)N[C@H](C(C)C)C(=O)N5CCC[C@H]5C(=O)N(C)CC(=O)N(C)[C@@H](C(C)C)C(=O)O[C@@H]4C)c3nc-2c(C(=O)N[C@@H]2C(=O)N[C@H](C(C)C)C(=O)N3CCC[C@H]3C(=O)N(C)CC(=O)N(C)[C@@H](C(C)C)C(=O)O[C@@H]2C)c/c1=N/Cc1ccc(Cl)c(Cl)c1`, for which the “Delta Tm” value was determined as 7. With `CCCCCNc1c(C(=O)N[C@@H]2C(=O)N[C@H](C(C)C)C(=O)N3CCC[C@H]3C(=O)N(C)CC(=O)N(C)[C@@H](C(C)C)C(=O)O[C@@H]2C)c2nc3c(C(=O)N[C@@H]4C(=O)N[C@H](C(C)C)C(=O)N5CCC[C@H]5C(=O)N(C)CC(=O)N(C)[C@@H](C(C)C)C(=O)O[C@@H]4C)ccc(C)c3oc-2c(C)c1=O`, the “Delta Tm” value is 0.

`CCCCOc1cc(C(=O)N[C@@H]2C(=O)N[C@H](C(C)C)C(=O)N3CCC[C@H]3C(=O)N(C)CC(=O)N(C)[C@@H](C(C)C)C(=O)O[C@@H]2C)c2nc3c(C(=O)N[C@@H]4C(=O)N[C@H](C(C)C)C(=O)N5CCC[C@H]5C(=O)N(C)CC(=O)N(C)[C@@H](C(C)C)C(=O)O[C@@H]4C)c(N)c(=O)c(C)c-3oc2c1C`: the “Delta Tm” value was 2.7. Under `CCCNc1c(C(=O)N[C@@H]2C(=O)N[C@H](C(C)C)C(=O)N3CCC[C@H]3C(=O)N(C)CC(=O)N(C)[C@@H](C(C)C)C(=O)O[C@@H]2C)c2nc3c(C(=O)N[C@@H]4C(=O)N[C@H](C(C)C)C(=O)N5CCC[C@H]5C(=O)N(C)CC(=O)N(C)[C@@H](C(C)C)C(=O)O[C@@H]4C)ccc(C)c3oc-2c(C)c1=O` stands 1.5; under `Cc1c2oc3c(C)ccc(C(=O)N[C@@H]4C(=O)N[C@H](C(C)C)C(=O)N5CCC[C@H]5C(=O)N(C)CC(=O)N(C)[C@@H](C(C)C)C(=O)O[C@@H]4C)c3nc-2c(C(=O)N[C@@H]2C(=O)N[C@H](C(C)C)C(=O)N3CCC[C@H]3C(=O)N(C)CC(=O)N(C)[C@@H](C(C)C)C(=O)O[C@@H]2C)c(NCCCCCCCCCCN)c1=O`, 6.6. Under `CCCCCCNc1c(C(=O)N[C@@H]2C(=O)N[C@H](C(C)C)C(=O)N3CCC[C@H]3C(=O)N(C)CC(=O)N(C)[C@@H](C(C)C)C(=O)O[C@@H]2C)c2nc3c(C(=O)N[C@@H]4C(=O)N[C@H](C(C)C)C(=O)N5CCC[C@H]5C(=O)N(C)CC(=O)N(C)[C@@H](C(C)C)C(=O)O[C@@H]4C)ccc(C)c3oc-2c(C)c1=O` stands 0. The same measure for `Cc1c2oc3c(C)c(O)c(N)c(C(=O)N[C@@H]4C(=O)N[C@H](C(C)C)C(=O)N5CCC[C@H]5C(=O)N(C)CC(=O)N(C)[C@@H](C(C)C)C(=O)O[C@@H]4C)c3nc-2c(C(=O)N[C@@H]2C(=O)N[C@H](C(C)C)C(=O)N3CCC[C@H]3C(=O)N(C)CC(=O)N(C)[C@@H](C(C)C)C(=O)O[C@@H]2C)cc1=N`: 8.2; for `Cc1c2oc3c(C)c(O)c(N)c(C(=O)N[C@@H]4C(=O)N[C@H](C(C)C)C(=O)N5CCC[C@H]5C(=O)N(C)CC(=O)N(C)[C@@H](C(C)C)C(=O)O[C@@H]4C)c3nc-2c(C(=O)N[C@@H]2C(=O)N[C@H](C(C)C)C(=O)N3CCC[C@H]3C(=O)N(C)CC(=O)N(C)[C@@H](C(C)C)C(=O)O[C@@H]2C)c/c1=N/Cc1cccc(Oc2ccccc2)c1`: 5.3. Take `CCCCNc1c(C(=O)N[C@@H]2C(=O)N[C@H](C(C)C)C(=O)N3CCC[C@H]3C(=O)N(C)CC(=O)N(C)[C@@H](C(C)C)C(=O)O[C@@H]2C)c2nc3c(C(=O)N[C@@H]4C(=O)N[C@H](C(C)C)C(=O)N5CCC[C@H]5C(=O)N(C)CC(=O)N(C)[C@@H](C(C)C)C(=O)O[C@@H]4C)ccc(C)c3oc-2c(C)c1=O`: the “Delta Tm” value turned out to be 0.2. Consider `Cc1c2oc3c(C)c(O)c(N)c(C(=O)N[C@@H]4C(=O)N[C@H](C(C)C)C(=O)N5CCC[C@H]5C(=O)N(C)CC(=O)N(C)[C@@H](C(C)C)C(=O)O[C@@H]4C)c3nc-2c(C(=O)N[C@@H]2C(=O)N[C@H](C(C)C)C(=O)N3CCC[C@H]3C(=O)N(C)CC(=O)N(C)[C@@H](C(C)C)C(=O)O[C@@H]2C)c/c1=N/Cc1ccc[nH]1`, for which the “Delta Tm” value was found to be 15.8.

For `Cc1c2oc3c(C)c(OCc4ccc(Cl)cc4)cc(C(=O)N[C@@H]4C(=O)N[C@H](C(C)C)C(=O)N5CCC[C@H]5C(=O)N(C)CC(=O)N(C)[C@@H](C(C)C)C(=O)O[C@@H]4C)c3nc-2c(C(=O)N[C@@H]2C(=O)N[C@H](C(C)C)C(=O)N3CCC[C@H]3C(=O)N(C)CC(=O)N(C)[C@@H](C(C)C)C(=O)O[C@@H]2C)c(N)c1=O`, the “Delta Tm” value was determined as 0. Take `Cc1c2oc3c(C)c(O)c(N)c(C(=O)N[C@@H]4C(=O)N[C@H](C(C)C)C(=O)N5CCC[C@H]5C(=O)N(C)CC(=O)N(C)[C@@H](C(C)C)C(=O)O[C@@H]4C)c3nc-2c(C(=O)N[C@@H]2C(=O)N[C@H](C(C)C)C(=O)N3CCC[C@H]3C(=O)N(C)CC(=O)N(C)[C@@H](C(C)C)C(=O)O[C@@H]2C)cc1=O`: the “Delta Tm” value amounted to 6.7. `Cc1c2oc3c(C)ccc(C(=O)N[C@@H]4C(=O)N[C@H](C(C)C)C(=O)N5CCC[C@H]5C(=O)N(C)CC(=O)N(C)[C@@H](C(C)C)C(=O)O[C@@H]4C)c3nc-2c(C(=O)N[C@@H]2C(=O)N[C@H](C(C)C)C(=O)N3CCC[C@H]3C(=O)N(C)CC(=O)N(C)[C@@H](C(C)C)C(=O)O[C@@H]2C)c(NCCCN)c1=O`: the “Delta Tm” value was 6.2.

In the case of `Cc1c2oc3c(C)c(OCc4ccc(Cl)c(Cl)c4)cc(C(=O)N[C@@H]4C(=O)N[C@H](C(C)C)C(=O)N5CCC[C@H]5C(=O)N(C)CC(=O)N(C)[C@@H](C(C)C)C(=O)O[C@@H]4C)c3nc-2c(C(=O)N[C@@H]2C(=O)N[C@H](C(C)C)C(=O)N3CCC[C@H]3C(=O)N(C)CC(=O)N(C)[C@@H](C(C)C)C(=O)O[C@@H]2C)c(N)c1=O`, the “Delta Tm” value is recorded as 0. Turning to `CCOc1cc(C(=O)N[C@@H]2C(=O)N[C@H](C(C)C)C(=O)N3CCC[C@H]3C(=O)N(C)CC(=O)N(C)[C@@H](C(C)C)C(=O)O[C@@H]2C)c2nc3c(C(=O)N[C@@H]4C(=O)N[C@H](C(C)C)C(=O)N5CCC[C@H]5C(=O)N(C)CC(=O)N(C)[C@@H](C(C)C)C(=O)O[C@@H]4C)c(N)c(=O)c(C)c-3oc2c1C`, the “Delta Tm” value came out at 5.9. The same measure for `CCCOc1cc(C(=O)N[C@@H]2C(=O)N[C@H](C(C)C)C(=O)N3CCC[C@H]3C(=O)N(C)CC(=O)N(C)[C@@H](C(C)C)C(=O)O[C@@H]2C)c2nc3c(C(=O)N[C@@H]4C(=O)N[C@H](C(C)C)C(=O)N5CCC[C@H]5C(=O)N(C)CC(=O)N(C)[C@@H](C(C)C)C(=O)O[C@@H]4C)c(N)c(=O)c(C)c-3oc2c1C`: 3.5; for `CCCCCCCCCNc1c(C(=O)N[C@@H]2C(=O)N[C@H](C(C)C)C(=O)N3CCC[C@H]3C(=O)N(C)CC(=O)N(C)[C@@H](C(C)C)C(=O)O[C@@H]2C)c2nc3c(C(=O)N[C@@H]4C(=O)N[C@H](C(C)C)C(=O)N5CCC[C@H]5C(=O)N(C)CC(=O)N(C)[C@@H](C(C)C)C(=O)O[C@@H]4C)ccc(C)c3oc-2c(C)c1=O`: 0; for `Cc1c2oc3c(C)c(O)c(N)c(C(=O)N[C@@H]4C(=O)N[C@H](C(C)C)C(=O)N5CCC[C@H]5C(=O)N(C)CC(=O)N(C)[C@@H](C(C)C)C(=O)O[C@@H]4C)c3nc-2c(C(=O)N[C@@H]2C(=O)N[C@H](C(C)C)C(=O)N3CCC[C@H]3C(=O)N(C)CC(=O)N(C)[C@@H](C(C)C)C(=O)O[C@@H]2C)c/c1=N/Cc1ccco1`: 5.8.

As for `CCCCCCCOc1cc(C(=O)N[C@@H]2C(=O)N[C@H](C(C)C)C(=O)N3CCC[C@H]3C(=O)N(C)CC(=O)N(C)[C@@H](C(C)C)C(=O)O[C@@H]2C)c2nc3c(C(=O)N[C@@H]4C(=O)N[C@H](C(C)C)C(=O)N5CCC[C@H]5C(=O)N(C)CC(=O)N(C)[C@@H](C(C)C)C(=O)O[C@@H]4C)c(N)c(=O)c(C)c-3oc2c1C`, the “Delta Tm” value was found to be 0.
